Screening results as filed in PubChem BioAssay.
MEKK2mut PB1 HTS: signal of MEK5 binding to mutant human MEKK2 PB1 domain. bead flow cytometry, Alexa488-MEK5 binding to MEKK2 mutant. percent response, % at 10 µM. 0.35% of 290,000 active. AID 1530; in the data active means percent response above about 24%, passing the limit was not always enough
MEKK3 PB1 HTS: modulators (inhibitors or enhancers) of MEK5 binding to human MEKK3 PB1 domain; bead-based flow cytometry, Alexa488-MEK5 binding to MEKK3; actives lie on both sides; 0 = blocked by unlabeled MEK5, 100 = vehicle; binding response (% of control), % at 10 µM; 1.4% of 290,000 active;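 active means binding response more than 3 SD above or below the average of its plate-row segment, actives on both sides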;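 further: Alexa488 bead fluorescence after subtracting the streptavidin-only scavenger bead signal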
Target sequence (Q99759 whole entry, looked up, the tested form may be a part): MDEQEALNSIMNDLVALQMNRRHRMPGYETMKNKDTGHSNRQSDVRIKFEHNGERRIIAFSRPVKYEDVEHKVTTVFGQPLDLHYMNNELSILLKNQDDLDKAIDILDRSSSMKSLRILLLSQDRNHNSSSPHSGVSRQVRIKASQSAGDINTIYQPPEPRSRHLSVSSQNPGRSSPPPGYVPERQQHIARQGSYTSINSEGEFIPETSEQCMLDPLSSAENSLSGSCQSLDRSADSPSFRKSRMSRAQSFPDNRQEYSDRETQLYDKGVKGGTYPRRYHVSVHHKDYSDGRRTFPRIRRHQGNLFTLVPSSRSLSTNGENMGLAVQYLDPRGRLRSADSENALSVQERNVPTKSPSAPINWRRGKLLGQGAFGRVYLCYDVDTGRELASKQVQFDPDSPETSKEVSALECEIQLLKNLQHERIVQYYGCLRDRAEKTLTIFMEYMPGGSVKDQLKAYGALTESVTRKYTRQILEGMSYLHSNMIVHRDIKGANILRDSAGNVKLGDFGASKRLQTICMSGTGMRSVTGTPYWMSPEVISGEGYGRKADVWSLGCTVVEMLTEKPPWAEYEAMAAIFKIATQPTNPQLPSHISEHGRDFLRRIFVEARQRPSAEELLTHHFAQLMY
MEKK2wt PB1 HTS: raises or lowers MEK5 binding to wildtype human MEKK2 PB1 domain; bead flow cytometry, Alexa488-MEK5 binding to MEKK2 WT; actives lie on both sides; 1.1% of 290,000 active; binding response (% of control), % at 10 µM; in the data active means binding response below about 67% or above about 130%
ATG4B inhibitor: blocks human ATG4B protease cleavage of LC3 substrate; Q9Y4P1; ATG4B cleavage of LC3-PLA2, NBD-HPC fluorescence, 1 h; inhibition, % at 8.33 µM; 0.51% of 340,000 active; AID 504462; in the data active means inhibition above about 40%
Dynein cargo inh: blocks dynein driven cargo transport along microtubules. 0.47% of 220,000 active. 3617.4 mouse cells, GR-EGFP nuclear translocation imaging; test concentration mostly 20 µM; stimulated with dexamethasone, 1 µM; active compounds read low. z-score, hits read low;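 active means plate z-score of nuclear minus cytoplasmic receptor signal below a set negative limit, without overly bright fluorescence or cell loss, cut at about -3.5 in these data, passing the limit was not always enough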;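 further: z-score of nuclear minus cytoplasmic ring GR-EGFP intensity difference per well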
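Medium: Induction medium lacking tetracycline, stripped serum | Probe or stimulus: 1.0 µM final dexamethasone stimulus | Schedule: 48 h induction, then 1 h compound, then 30 min agonist, 37 °C | Signal: Automated 10x imaging of fixed Hoechst-stained cells | Evaluation: Per-cell GR-EGFP intensity, nucleus versus surrounding cytoplasmic ring, well-averaged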
Beta2AR agonist: human beta-2 adrenergic receptor agonism by FAP; P07550; Am2.2-beta2AR cells, FAP receptor internalization, flow cytometry; response, % (no concentration beside the values); 0.43% of 340,000 active;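 active means response above a set limit, near 3 SD of response in nonfluorescent compounds, cut at about 42% in these data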
An asterisk follows results filed as active; [ ] = remark or other dose. Sampled rows, rich in hits. Any-hit rate of the full collection: about 2.9%.

Screening COCCNC(=O)NC(=O)CSc1nc(C)c(C)c(C)n1 returned MEKK2mut PB1 HTS -3, MEKK3 PB1 HTS 100, MEKK2wt PB1 HTS 98, ATG4B inhibitor -4, Dynein cargo inh 0.017 and Beta2AR agonist -5.
Screening CCOC(=O)c1c(C)n(-c2ccc(C)cc2)c2ccc(OCC(O)CNCCCO)cc12 (stereo unspecified) returned MEKK2mut PB1 HTS 40, MEKK3 PB1 HTS 106, MEKK2wt PB1 HTS 181*, ATG4B inhibitor 12, Dynein cargo inh 3.5 and Beta2AR agonist 18.
`O=C(/C=C/c1ccc(NC(=O)c2ccccc2-c2ccccc2C(=O)O)cc1)c1ccccc1` gave MEKK2mut PB1 HTS -3, MEKK3 PB1 HTS 105, MEKK2wt PB1 HTS 96, ATG4B inhibitor 17 and Beta2AR agonist 19.
For COCCN(C(=O)CCC(=O)Nc1cc(C)on1)C(C(=O)NC1CCCC1)c1ccccc1C (stereo unspecified) the results were MEKK2mut PB1 HTS -4, MEKK3 PB1 HTS 94, MEKK2wt PB1 HTS 93, ATG4B inhibitor 2, Dynein cargo inh 0.15 and Beta2AR agonist 3.
`COc1ccc(-c2cnc(N)n2C)cc1` gave MEKK2mut PB1 HTS -36, MEKK3 PB1 HTS 98, MEKK2wt PB1 HTS -8.0*, ATG4B inhibitor -6, Dynein cargo inh -0.0024 and Beta2AR agonist -4.
Cc1ccc(-n2c(C)nn(Cc3ccc([N+](=O)[O-])cc3)c2=O)cc1 was read as MEKK2mut PB1 HTS -1, MEKK3 PB1 HTS 97, MEKK2wt PB1 HTS 99, ATG4B inhibitor 0, Dynein cargo inh -0.25 and Beta2AR agonist -2.
`COc1cccc2sc(N(CCCN(C)C)C(=O)c3ccc(S(=O)(=O)N4CCc5ccccc5C4)cc3)nc12` gave MEKK2mut PB1 HTS 38*, MEKK3 PB1 HTS 107, MEKK2wt PB1 HTS 192*, ATG4B inhibitor 6 and Beta2AR agonist 56*.
`CCOc1ccc(OCCn2c(S(=O)(=O)O)nc3c(N)ncnc32)cc1` gave MEKK2mut PB1 HTS 8, MEKK3 PB1 HTS 111, MEKK2wt PB1 HTS 112, ATG4B inhibitor -1 and Beta2AR agonist 8.
Screening O=C(NCC(c1ccco1)N1CCc2ccccc2C1)C(=O)Nc1cc(F)ccc1F (stereo unspecified) returned ATG4B inhibitor 13 and Beta2AR agonist 3.
For CC(C)(C)c1ccc(C(=O)NCCN2CCOCC2)cc1 the results were ATG4B inhibitor -15 and Beta2AR agonist 0.
CCc1nc(SCC(=O)N2c3ccccc3CC2C)c2c(C)c(C)sc2n1 (stereo unspecified) was read as MEKK2mut PB1 HTS 7, MEKK3 PB1 HTS 114, MEKK2wt PB1 HTS 110, ATG4B inhibitor 83*, Dynein cargo inh -0.34 and Beta2AR agonist -3.
Screening O=C(Nc1ccc(Nc2ccncc2)cc1)c1ccc(Nc2ccnc3ccc([N+](=O)[O-])cc23)cc1[N+](=O)[O-] returned MEKK2mut PB1 HTS -49, MEKK3 PB1 HTS 13*[inhibitor], MEKK2wt PB1 HTS 28*[inhibitor], ATG4B inhibitor 11, Dynein cargo inh -0.53 and Beta2AR agonist 22.
Screening c1ccc(-c2sc3ccccc3c2-c2ccc(OCCN3CCCC3)cc2)cc1 returned ATG4B inhibitor 4 and Beta2AR agonist 68*.
`Cc1[nH]c(=O)c(C#N)c(C)c1Cc1ccc(Cl)cc1Cl` gave MEKK2mut PB1 HTS 3, MEKK3 PB1 HTS 100, MEKK2wt PB1 HTS 99, ATG4B inhibitor 0, Dynein cargo inh -0.12 and Beta2AR agonist 6.
CC1CCCC(C)N1C(=O)CNCc1ccc2c(c1)OCO2 (stereo unspecified) was read as MEKK2mut PB1 HTS 6, MEKK3 PB1 HTS 110, MEKK2wt PB1 HTS 114, ATG4B inhibitor 5 and Beta2AR agonist 6.
For O=C(c1ccc2c(c1)[nH]c(=S)n1c3ccccc3nc21)N1CCN(c2ncccn2)CC1 the results were MEKK2mut PB1 HTS 2, MEKK3 PB1 HTS 100, MEKK2wt PB1 HTS 101, ATG4B inhibitor 2, Dynein cargo inh -0.24 and Beta2AR agonist 62*.
`Cc1ccc(OCCCCNC(C)c2ccccc2)c(C)c1` (stereo unspecified) gave MEKK2mut PB1 HTS 5, MEKK3 PB1 HTS 102, MEKK2wt PB1 HTS 125, ATG4B inhibitor 2 and Beta2AR agonist 15.
For CCN(CC)S(=O)(=O)c1cccc(NC(=O)c2cc(-c3cccs3)nn2-c2ccccc2)c1 the results were MEKK2mut PB1 HTS -1, MEKK3 PB1 HTS 103, MEKK2wt PB1 HTS 105, ATG4B inhibitor -3, Dynein cargo inh -0.78 and Beta2AR agonist 3.
COc1ccccc1C(=O)NC(CCSC)C(=O)NCc1ccncc1 (stereo unspecified) was read as ATG4B inhibitor -14 and Beta2AR agonist -1.
Screening COc1cc(N2CCCC2)c(OC)cc1/C=C(/C#N)c1cccc(F)c1 returned MEKK2mut PB1 HTS 155*, MEKK3 PB1 HTS 97, MEKK2wt PB1 HTS 101, ATG4B inhibitor 1, Dynein cargo inh -0.56 and Beta2AR agonist -528.
For CCOc1ccccc1NC(=O)c1cccc(N2C(=O)CCC2=O)c1 the results were MEKK2mut PB1 HTS -2, MEKK3 PB1 HTS 97, MEKK2wt PB1 HTS 97, ATG4B inhibitor 6 and Beta2AR agonist 2.
For N#Cc1cc(Oc2ccc3ccccc3c2)c(-n2nnc3ccccc32)cc1C#N the results were MEKK2mut PB1 HTS -2, MEKK3 PB1 HTS 95, MEKK2wt PB1 HTS 96, ATG4B inhibitor -8, Dynein cargo inh -0.34 and Beta2AR agonist 48*.
Screening Cn1nnnc1N=N/C(=N/Nc1ccccc1)c1ccccc1 returned MEKK2mut PB1 HTS 2, MEKK3 PB1 HTS 99, MEKK2wt PB1 HTS 102, ATG4B inhibitor -5, Dynein cargo inh -0.0068 and Beta2AR agonist -17.
`CCOc1cc(/C=C/C(=O)Nc2ccc(C(=O)NCCN(CC)CC)cc2)ccc1OCC(C)C` gave MEKK2mut PB1 HTS 4, MEKK3 PB1 HTS 122, MEKK2wt PB1 HTS 138*, ATG4B inhibitor 2, Dynein cargo inh 3.6 and Beta2AR agonist 25.
For CCOC(=O)c1cc([N+](=O)[O-])c([N+](=O)[O-])cc1NC(C)=O the results were MEKK2mut PB1 HTS -3, MEKK3 PB1 HTS 93, MEKK2wt PB1 HTS 95, ATG4B inhibitor 8, Dynein cargo inh 1.6 and Beta2AR agonist 74*.
CC(C(=O)NCc1ccccc1)N1C(=O)c2ccccc2C1=O (stereo unspecified) was read as MEKK2mut PB1 HTS -1, MEKK3 PB1 HTS 101, MEKK2wt PB1 HTS 101, ATG4B inhibitor -1 and Beta2AR agonist -4.
`CCN(CC)CCNC(=O)C(=O)NCC1OCCN1S(=O)(=O)c1ccc([N+](=O)[O-])cc1` (stereo unspecified) gave MEKK2mut PB1 HTS -3, MEKK3 PB1 HTS 87, MEKK2wt PB1 HTS 90, ATG4B inhibitor -2, Dynein cargo inh -0.1 and Beta2AR agonist 1.
Screening CCN(CC)CCNC(=O)C(=O)NCC1OCCN1S(=O)(=O)c1ccc(Cl)cc1 (stereo unspecified) returned MEKK2mut PB1 HTS 18, MEKK3 PB1 HTS 102, MEKK2wt PB1 HTS 142*, ATG4B inhibitor 2 and Beta2AR agonist -2.
`COc1ccc2cc(-c3ccccc3F)ncc2c1` gave ATG4B inhibitor -1 and Beta2AR agonist 0.
